An excerpt weighted towards active compounds, which were near 1.8% of everything screened.
697 NFkB inh: inhibitors of PMA/ionomycin-induced NF-kB reporter, 697 cells, primary screen, B-cell NF-kB inhibitor project, cell-based, luminescence, uHTS; 697 B-cell NF-kB luciferase reporter, 16 h; inhibition, % at 4 µM; actives 0.33% (n = 330,000); AID 435022, 2010; in the data active = inhibition above about 35%
UPR CHOP act: activators of apoptotic CHOP UPR arm, primary screen, cell-based, CHO-CHOP luciferase reporter, luminescence, uHTS; UPR activation; percent of tunicamycin response over DMSO baseline; activation, % at 10 µM; actives 0.34% (n = 330,000); AID 449763, 2010;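 active = at 10 µM dose, activation of 40% or more, normalized to positive control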;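 note: 100% = tunicamycin at 10 µg/mL and 0% = DMSO alone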
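System: CHO-CHOP luciferase reporter cell line | Buffer or medium: F12 medium containing 10% fetal bovine serum | Doses: One dose, 10 µM in 0.5% DMSO | Times: 6 h compound exposure at 37 °C after overnight seeding | Signal: Luciferase luminescence | Read-out: % activation vs tunicamycin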
XBP1 UPR activ: activators of adaptive XBP1 UPR arm, primary screen, cell-based, CHO-XBP1 luciferase reporter, luminescence, uHTS; IRE1-XBP1 UPR activation; percent of tunicamycin response, DMSO as zero; activation, % at 20 µM; actives 0.33% (n = 330,000);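 active = versus positive control, 20 µM dose yields 30% or more activation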;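 note: 100% = tunicamycin at 10 µg/mL and 0% = DMSO only wells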
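Material: CHO cell line with stable XBP1 luciferase reporter; schedule: 16-18 h cell attachment at 37 °C, then 6 h compound exposure; signal: glow luminescence from Steady-Glo reagent; medium: serum-containing F12 medium, 10% FBS; benchmarks: tunicamycin 10 µg/mL and vehicle-only wells; read-out: percent activation relative to tunicamycin reference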
CRFR2-BP antag: antagonists of CRF-BP/CRF-R2 complex, primary screen, cell-based, HEK293, calcium dye fluorescence, uHTS. CRF-induced calcium fluorescence. inhibition, % at 11.8 µM. actives 0.59% (n = 350,000). AID 588475, 2011;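 active = inhibition of the ligand-induced calcium signal above about 50% at the single tested concentration, limit read from the data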
Jurkat NFkB inh: inhibitors of induced NF-kB luciferase reporter, primary screen, TCR NF-kB activation inhibitor project, cell-based, luminescence, uHTS | Jurkat, PMA/ionomycin-induced NF-kB luciferase reporter | inhibition, % at 4 µM | actives 0.53% (n = 330,000); in the data active = inhibition above about 50%
Jurkat NFkB conf: PMA/ionomycin-induced NF-kB reporter inhibitors, Jurkat retest, confirmation, T-cell NF-kB inhibitor project, cell-based, luminescence, single concentration; shares compounds with Jurkat NFkB inh; Jurkat NF-kB luciferase, 16 h; inhibition, % at 4 µM; actives 27% (n = 2,700); AID 435020, 2010;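 active = inhibition reaching about 45% at 4 µM in either replicate, limit read from the data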;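 note: plate controls were PMA/ionomycin stimulated DMSO wells for no effect and unstimulated DMSO wells for full effect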
Numbers without * were called inactive; . = not tested or not shown.

SMILES | 697 NFkB inh | UPR CHOP act | XBP1 UPR activ | CRFR2-BP antag | Jurkat NFkB inh | Jurkat NFkB conf
COc1ccc(OCC(=O)Nc2ccccc2N2CCCCC2)cc1 | 4 | 3 | 4 | -5 | 64* | 47
CCCN1CCC(=O)N(CCSc2ccc(OC)cc2)CC1 | -2 | 1 | 0 | 1 | 54* | 18
CC(=O)c1sc(NC(=O)c2ccc(C(C)(C)C)cc2)nc1C | -231 | 3 | 1 | -10 | -172 | -86
O=C1CSC(=Nc2cccc([N+](=O)[O-])c2)N1 | 7 | -2 | -2 | -2 | 5 | .
COc1ccccc1C(=O)Nc1ccc2c(c1)nc(CCNC(=O)c1ccccc1)n2C | -28 | 3 | 6 | -7 | 54* | 29
Cc1cc(O)c(-c2cc(C(=O)Nc3cccnc3)[nH]n2)cc1C | -41 | 9 | 1 | 8 | -178 | -114
C/C(=N\NC(=O)COc1ccccc1-c1ccccc1)c1cccnc1 | 4 | -1 | -1 | 7 | 16 | .
CN(C(=O)c1cccc(NC(=O)Cc2cccc(NC(=O)C3CCN(C(=O)CCc4ccccc4)CC3)c2)c1)C1CC1 | . | . | . | 11 | . | .
COc1ccc(NC(=O)c2nc(C)c(C3(C)CC(c4ccccc4)=NO3)s2)cc1 (centres undefined) | -14 | 0 | 9 | -3 | 55* | 37
COC(=O)c1sccc1S(=O)(=O)NC(C)c1cnn(-c2ccc(OC)cc2)c1C (centres undefined) | -29 | 0 | -5 | 9 | 0 | .
Cn1nnc2cc(C(=O)Nc3ccc4ccccc4c3)ccc21 | -166 | 5 | 4 | -4 | -163 | -67
CN1CCN(c2ccc(NC(=O)c3sc4ccccc4c3Cl)cc2)CC1 | -176 | 2 | -5 | -1 | -179 | -60
CCCCN1/C(=C/c2ccc3ccccc3[n+]2CC)Sc2ccccc21 | 33 | 8 | 0 | -138 | 87* | 67*
CC1(C)N=C(N)N=C(N)N1c1ccc(Oc2ccc(Cl)cc2)c(Cl)c1 | 29 | -1 | 0 | 0 | 82* | 66*
CCN(CC(=O)Nc1ccc2c(c1)OCCO2)C(=O)c1cccc(OCC(C)C)c1 | 9 | 2 | -4 | -2 | 17 | .
COC(=O)C=CSC(=S)C1CCCC1=N (centres undefined) | . | . | . | 2 | . | .
Cc1cc(C(=O)COC(=O)c2ccco2)c(C)n1Cc1ccco1 | -47 | -8 | -12 | 17 | -51 | .
Cc1ccc(CNC(=O)Cc2ccc(-n3cccc3)cc2)cc1 | -42 | -1 | -2 | -1 | 53* | 4
O=C(NCCOc1ccccc1)c1cc([N+](=O)[O-])ccc1N1CCOCC1 | -66 | -1 | -1 | -37 | 60* | 57*
COC(=O)Cn1c(=O)c2c(nc3n2CC(C)CN3Cc2ccccc2)n(C)c1=O (centres undefined) | 10 | 1 | -4 | -8 | 4 | .
O=c1c2ccccc2nc2sc(Nc3ccc(F)cc3)nn12 | -154 | 3 | 0 | -1 | -157 | -42
O=C(Nc1ccc2c(c1)OCO2)c1ccc(Br)s1 | -77 | 4 | 0 | 5 | -178 | -85
CCN1C(=O)[C@@H]2[C@H](C1=O)[C@@H]1C(=O)Nc3ccccc3C(=O)N1[C@@H]2c1ccc(OC)cc1 | 23 | 1 | 2 | 4 | 14 | .
C[C@H](CO)N1C[C@H](C)[C@@H](CN(C)CC2CC2)Oc2c(NC(=O)Cc3ccccc3)cccc2C1=O | -1 | -1 | 2 | 8 | 2 | .
Cc1ccc(NC(=O)Nc2ccc3c(c2)nc(C)n3C)cc1 | -115 | 0 | -1 | -7 | -117 | .
SMILES | 697 NFkB inh | UPR CHOP act | XBP1 UPR activ | CRFR2-BP antag | Jurkat NFkB inh | Jurkat NFkB conf
CCN1CCN(C(=O)CSc2cc(=O)n(C)c3ccccc23)CC1 | 14 | 2 | 1 | -11 | 8 | .
O=C(CCCNC(=O)c1ccc(Cl)cc1)Nc1nccs1 | -10 | 0 | -2 | 10 | 12 | .
COc1ccc(CNCC(=O)Nc2ccccc2-n2cccc2)cc1 | -28 | -2 | 2 | 2 | 68* | 13
CCN1CCN(c2ccc(NC(=O)c3ccc4c(c3)OCCO4)cc2C)CC1 | -76 | 2 | 0 | -6 | -165 | -40
O=c1oc(-c2ccccc2)nc2sc3c(c12)CCC3 | -6 | 6 | 1 | 2 | 14 | .
CCCCOc1ccc(N(CC(=O)NCC2CCCO2)C(=O)CCC(=O)Nc2nccs2)cc1 (centres undefined) | 11 | 1 | 1 | -40 | 14 | .
CCN(C(=O)Cn1cc(C(F)(F)F)ccc1=O)C1CCS(=O)(=O)C1 (centres undefined) | . | . | . | -1 | . | .
O=C(Nc1ccn(Cc2ccccc2F)n1)c1ccc(COc2ccc(Br)cc2)cc1 | -30 | 5 | 0 | 0 | 53* | 52*
CCc1cc(-c2ccc3c(c2)COc2c4ccccc4nn2-3)on1 | -100 | 1 | -5 | -12 | -165 | -57
C=CCOc1c(Cl)cc(CNc2ccc(C)c(Cl)c2)cc1OC | 5 | -2 | 5 | . | 60* | 36
O=C(Nc1cccc(F)c1)Nc1ccnn1C1CCN(C(=O)c2cscn2)CC1 | -10 | 0 | -2 | 5 | -9 | .
COc1ccc(C(=O)/C=C/c2ccc(F)cc2)c(OC(=O)c2ccc([N+](=O)[O-])cc2)c1 | 14 | 7 | 4 | -4 | -17 | .
CC(=O)NC1CCCc2c1cnn2-c1ccc(C(C)(C)C)cc1 (centres undefined) | -20 | 3 | -1 | 1 | -10 | .
COc1ccc(C(=O)/C=C/Nc2cccc(O)c2)cc1 | -60 | -2 | -4 | 16 | -179 | -69
CC(C)(C)NC(=O)NC(=O)COc1ccc(Br)cc1Br | -201 | 3 | -3 | -23 | -210 | -101
CCc1ccc(S(=O)(=O)/N=C2\C=C(Nc3ccc(O)cc3)C(=O)c3ccccc32)cc1 | -8 | 3 | -10 | 140* | 54* | 52*
CCOC(=O)c1c(C)[nH]c(N=Nc2cccc(OC)c2)c1C | -174 | 2 | 2 | 11 | -209 | -39
CCOc1ccc(OCC)c(NC(=O)CN2CCN(c3cccc(C)c3)C(C)C2)c1 (centres undefined) | -20 | 1 | 1 | 24 | 58* | 19
O=C(c1ccccc1)C1CC=CCC1C(=O)c1ccccc1 (centres undefined) | . | . | . | 5 | . | .
COC(=O)/C(=C\Nc1ccc(OC)cc1)NC(=O)c1ccc(Cl)cc1Cl | 4 | -3 | -1 | -4 | -13 | .
COc1ccc2nc(Nc3ccccc3)sc2c1 | -132 | 0 | 3 | -11 | -186 | -117
CC1CCN(C(=O)CN2C(=O)NC(C)(c3ccc4ccccc4c3)C2=O)CC1 (centres undefined) | 11 | 0 | 3 | -10 | 59* | 35
O=C(NC(=S)Nc1ccc(N2CCCCC2)cc1)c1cccs1 | -106 | 1 | 3 | -55 | -172 | -108
